Reference: ChEMBL document CHEMBL1122933, “Drug glycosides: potential prodrugs for colon-specific drug delivery” (J Med Chem, 1985)

Columns and labels:
[1] = Km(app) value was determined in homogenates of pooled cecal contents in rats; assay type: ADME; settings: rat, read-out: Km app
Summary of the method: (§1)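 Cecal contents from four rats pooled, weighed wet, diluted in 0.01 M phosphate pH 7.0 and homogenized. Reactions were run in duplicate at 37 °C for 15 min across substrate ranges spanning apparent KM. For p-nitrophenyl glycosides: 56-1000 substrate, NaOH stop, A403. For steroid glycosides: 0.5-48 substrate, MeOH quench, HPLC. KM(app) and Vmax (per g wet weight) came from Eadie-Hofstee plots.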

Rattus norvegicus [2] = organism: Rattus norvegicus; assay: Vmax value was determined in homogenates of pooled cecal contents in rats; assay type: ADME; summary of the method: as §1
Rattus norvegicus [3] = organism: Rattus norvegicus; assay: Specific activity of the DSI segment in rat intestine; assay type: functional
Summary of the method: (§2)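 Contents of each rat GI segment (stomach, proximal small intestine, distal small intestine, cecum) were pooled from four animals, weighed wet, diluted in cold 0.01 M phosphate buffer pH 7.0, and homogenized. Homogenate was incubated with 1.0 mM glycoside at 37 °C with shaking for up to 30 min. Aliquots were MeOH-quenched, centrifuged and analysed by HPLC for released aglycon.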

[4] = Partition coefficient (logP); assay type: physicochemical; settings: octanol/water
Rattus norvegicus [5] = organism: Rattus norvegicus; assay: Specific activity of the PSI segment in rat intestine; assay type: functional; set-up: unit not given here; summary of the method: as §2
Rattus norvegicus [6] = organism: Rattus norvegicus; assay: Total activity of the entire contents of DSI segment in rat intestine; assay type: functional; summary of the method: as §2
Rattus norvegicus [7] = organism: Rattus norvegicus; assay: Specific activity of the cecum segment in rat intestine; assay type: functional; summary of the method: as §2
Rattus norvegicus [8] = organism: Rattus norvegicus; assay: Total activity of the entire contents of cecum segment in rat intestine; assay type: functional; summary of the method: as §2
Rattus norvegicus [9] = organism: Rattus norvegicus; assay: Specific activity of the stomach segment in rat intestine; assay type: functional; summary of the method: as §2
Rattus norvegicus [10] = organism: Rattus norvegicus; assay: Total activity of the entire contents of stomach segment in rat intestine; assay type: functional; summary of the method: as §2
Rattus norvegicus [11] = organism: Rattus norvegicus; assay: Total activity of the entire contents of PSI segment in rat intestine; assay type: functional; summary of the method: as §2

Structure (SMILES)	Km [1] [µM]	Vmax (Rattus norvegicus [2]) [µM/min/g]	Specific activity (Rattus norvegicus [3]) [nM/min]	logP [4]	Specific activity (Rattus norvegicus [5])	Total activity (Rattus norvegicus [6]) [µM/min]	Specific activity (Rattus norvegicus [7]) [nM/min]	Total activity (Rattus norvegicus [8]) [µM/min]	Specific activity (Rattus norvegicus [9]) [nM/min]	Total activity (Rattus norvegicus [10]) [µM/min]	Total activity (Rattus norvegicus [11]) [µM/min]
CC12CCC(=O)C=C1CCC1C2C(O)CC2(C)C1CC[C@]2(O)C(=O)CO[C@@H]1O[C@@H](CO)[C@@H](O)[C@H](O)[C@H]1O (some centres not stated)	33.3	20.6	110	0.15	42.5	1.6	592	11.9	12.5	0.02	0.02
O=[N+]([O-])c1ccc(O[C@@H]2O[C@H](CO)[C@H](O)[C@H](O)[C@H]2O)cc1	166	1233	425			3.6	1620	30.8	57.8	0.7	0.2
C[C@]12C=CC(=O)C=C1CC[C@@H]1[C@@H]2[C@@H](O)C[C@@]2(C)[C@H]1CC[C@]2(O)C(=O)CO [PREDNISOLONE]				1.55							
C[C@]12C=CC(=O)C=C1CC[C@@H]1[C@@H]2C(O)C[C@@]2(C)[C@H]1CC[C@]2(O)C(=O)CO[C@@H]1O[C@@H](CO)[C@@H](O)[C@H](O)[C@H]1O (some centres not stated)	20	10.3	122	0.11	49.3	1.72	665	13	12.1	0.19	0.23
CC12CCC(=O)C=C1CCC1C3CC[C@](O)(C(=O)CO[C@H]4O[C@H](CO)[C@@H](O)[C@H](O)[C@H]4O)C3(C)CC(O)[C@@]12F (some centres not stated)	2.5	2.2	56.7	0.25	12.5	0.8	642	12.9	7	0.01	0.01
C[C@]12CCC(=O)C=C1CC[C@@H]1[C@@H]2[C@@H](O)C[C@@]2(C)[C@H]1CC[C@]2(O)C(=O)CO [HYDROCORTISONE]				1.54							
CC12CCC(=O)C=C1CCC1C2C(O)CC2(C)C1CC[C@]2(O)C(=O)CO[C@@H]1O[C@H](CO)[C@@H](O)[C@H](O)[C@H]1O (some centres not stated)	5.7	2.6	39.2	0.44	15.9	0.7	30.5	0.76	5.5	0.09	0.1
CC12CCC(=O)C=C1CCC1C3CC[C@](O)(C(=O)CO[C@H]4O[C@@H](CO)[C@@H](O)[C@H](O)[C@H]4O)C3(C)CC(O)[C@@]12F (some centres not stated)	4.4	2.4	33	0.84	12.3	0.43	49	1.4	7.7	0.14	0.08
O=[N+]([O-])c1ccc(O[C@@H]2O[C@H](CO)[C@@H](O)[C@H](O)[C@H]2O)cc1	360	697	86.6			0.65	454	9.1	72.2	0.08	0.15
CC1CC2C3CCC4=CC(=O)C=CC4(C)[C@@]3(F)C(O)CC2(C)[C@@]1(O)C(=O)CO[C@@H]1O[C@H](CO)[C@@H](O)[C@H](O)[C@H]1O (some centres not stated)	16.7	10.2	19.3			0.34	141	3.5	6.8	0.12	0.07
C[C@]12C=CC(=O)C=C1CC[C@@H]1[C@@H]2[C@@H](O)C[C@@]2(C)[C@H]1CC[C@]2(O)C(=O)CO[C@@H]1O[C@H](CO)[C@@H](O[C@@H]2O[C@H](CO)[C@@H](O)[C@H](O)[C@H]2O)[C@H](O)[C@H]1O			32.5	-0.56	26	0.64	109	2.2	7.5	0.01	0.11
O=[N+]([O-])c1ccc(O[C@@H]2O[C@H](CO)[C@@H](O[C@@H]3O[C@H](CO)[C@@H](O)[C@H](O)[C@H]3O)[C@H](O)[C@H]2O)cc1			26			0.25	96.5	2.6	34.2	0.35	0.05
C[C@@H]1C[C@H]2[C@@H]3CCC4=CC(=O)C=C[C@]4(C)[C@@]3(F)[C@@H](O)C[C@]2(C)[C@@]1(O)C(=O)CO [DEXAMETHASONE]				1.72							
C[C@]12C=CC(=O)C=C1CC[C@@H]1[C@@H]2C(O)C[C@@]2(C)[C@H]1CC[C@]2(O)C(=O)CO[C@@H]1O[C@H](CO)[C@@H](O)[C@H](O)[C@H]1O (some centres not stated)	4.5	2.6	56.8	0.27	12.2	1	265	6.6	6.8	0.12	0.07
CC1CC2C3CCC4=CC(=O)C=CC4(C)[C@@]3(F)C(O)CC2(C)[C@@]1(O)C(=O)CO[C@@H]1O[C@@H](CO)[C@@H](O)[C@H](O)[C@H]1O (some centres not stated)	13.3	3.9	29.3			0.41	322	6.5	2	0.004	0.004
CC12CCC(=O)C=C1CCC1C3CC[C@](O)(C(=O)CO)C3(C)CC(O)[C@@]12F (some centres not stated)				1.73							
